Measurements as given in ChEMBL document CHEMBL3112420, “Discovery of 8-cyclopentyl-2-[4-(4-methyl-piperazin-1-yl)-phenylamino]-7-oxo-7,8-dihydro-pyrido[2,3-d]pyrimidine-6-carbonitrile (7x) as a potent inhibitor of cyclin-dependent kinase 4 (CDK4) and AMPK-related kinase 5 (ARK5)” (J Med Chem, 2014).
The source made the active and inactive calls. The rule behind the calls is not given here.

Columns and labels:
Mus musculus [1] = experiment: Toxicity in NCR nude mouse xenografted with human MDA-MB-231 cells assessed as weight loss at 50 mg/kg, ip […] administered on alternative days measured every 2 days up to 21 days; assay type: organism-based; parameters: dose 50 mg/kg, route intraperitoneal; details: in vivo
Procedure, shortened: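 MDA-MB-231 cells orthotopically implanted into mammary fat pads of 6–8 week old female nude mice (n=11 per group). Dosing began when average tumour volume reached 100 mm3. Lactate salt in PBS or vehicle was given intraperitoneally every other day (Q2D). Tumour volumes and body weights were recorded every 2 days over 21 days; mean ± SEM.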

[2] = Toxicity in CD-1 mouse […] assessed as survival rate at 200 mg/kg, ip administered for 5 days measured after 10 days; assay type: organism-based; parameters: dose 200 mg/kg, route intraperitoneal; details: in vivo
Procedure, shortened: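 Female CD-1 mice (n=3) were given 200 mg/kg ip on 5 consecutive days. They were then monitored for signs of toxicity, with survival followed beyond 10 days after injection. This came after an initial single-dose test at 100 or 200 mg/kg ip with 7-day monitoring.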

Mus musculus [3] = experiment: Toxicity in CD-1 mouse xenografted with human MDA-MB-231 cells assessed as weight loss at 100 to 200 mg/kg, ip measured for 7 days; assay type: organism-based; parameters: dose 100-200 mg/kg, route intraperitoneal; details: in vivo, 168 h
MDA-MB-231 [4] = experiment: Inhibition of PI3K in human MDA-MB-231 cells assessed as inhibition of Akt phosphorylation at Ser473 at 0.1 to 10 uM after 24 hrs by Western blotting analysis; assay type: cell-based
Procedure, shortened: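 Total lysates (100 μg) were run on 10% SDS-PAGE and immunoblotted for Ser473-phosphorylated and total AKT, with GAPDH as loading control. Detection used infrared-dye secondary antibodies.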

MDA-MB-231 [5] = experiment: Induction of apoptosis in human MDA-MB-231 cells assessed as PARP cleavage at 1 to 10 uM after 24 hrs by Western blotting analysis; assay type: functional, cell-based
MDA-MB-231 [6] = experiment: Induction of apoptosis in human MDA-MB-231 cells assessed as PARP cleavage after 24 hrs by Western blotting analysis; assay type: functional, cell-based
MCF7 [7] = experiment: Induction of apoptosis in human MCF7 cells assessed as PARP cleavage at 1 to 10 uM after 24 hrs by Western blotting analysis; assay type: functional, cell-based
MCF7 [8] = experiment: Induction of apoptosis in human MCF7 cells assessed as PARP cleavage after 24 hrs by Western blotting analysis; assay type: functional, cell-based
MDA-MB-231 [9] = experiment: Cell cycle arrest in human MDA-MB-231 cells assessed as accumulation at G1 phase at 0.5 to 1 uM after 24 hrs by propidium iodide staining-based flow cytometric analysis; assay type: functional
Procedure, shortened: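 Cells plated at 1.0 × 10^6 per dish, then treated 24 h later with increasing concentrations for 24 h. Floating and adherent cells were pooled, PBS-washed and fixed in ice-cold 70% ethanol for at least 24 h. They were then stained with propidium iodide plus RNase A for 30 min at 37 °C. Percentage of cells in each phase was read by flow cytometry.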

[10] = molecular target: T1, Cyclin-dependent kinase 4/cyclin D1 (Homo sapiens) (UniProt P11802+P24385); experiment: Inhibition of recombinant CDK4/cyclinD1 in human MDA-MB-231 cells assessed as inhibition of retinoblastoma phosphorylation at Ser780 at 0.5 to 5 uM after 24 hrs by Western blotting analysis; assay type: cell-based
Procedure, shortened: (§1)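 Breast carcinoma cells were given increasing concentrations for 24 h. Total lysates (100 μg, 10% SDS-PAGE) were immunoblotted with antibodies against Ser780-phosphorylated and non-phosphorylated RB. Bands were read on an infrared scanning system.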

[11] = molecular target: T1, Cyclin-dependent kinase 4/cyclin D1 (Homo sapiens); experiment: Inhibition of recombinant CDK4/cyclinD1 in human MCF7 cells assessed as inhibition of retinoblastoma phosphorylation at Ser780 at 0.5 to 5 uM after 24 hrs by Western blotting analysis; assay type: cell-based; procedure, shortened: as §1
[12] = molecular target: Tyrosine-protein kinase ABL1 (Homo sapiens, UniProt P00519); experiment: Inhibition of ABL (unknown origin)
[13] = molecular target: Platelet-derived growth factor receptor beta (Homo sapiens, UniProt P09619); experiment: Inhibition of PDGFRbeta (unknown origin)
[14] = molecular target: Receptor-type tyrosine-protein kinase FLT3 (Homo sapiens, UniProt P36888); experiment: Inhibition of FLT3 (unknown origin)
[15] = molecular target: Tyrosine-protein kinase Fyn (Homo sapiens, UniProt P06241); experiment: Inhibition of FYN (unknown origin)
[16] = Cytotoxicity against human HFL cells after 96 hrs by Cell-Titer Blue assay; assay type: cell-based
HCT-15 = experiment: Cytotoxicity against human HCT15 cells after 96 hrs by Cell-Titer Blue assay; assay type: functional; details: HCT-15, 96 h
2008 = experiment: Cytotoxicity against human 2008 cells after 96 hrs by Cell-Titer Blue assay; assay type: functional; details: Homo sapiens, 2008, 96 h
MDA-MB-157 = experiment: Cytotoxicity against human MDA-MB-157 cells after 96 hrs by Cell-Titer Blue assay; assay type: functional; details: MDA-MB-157, 96 h
[17] = Cytotoxicity against human HCC1428 cells after 96 hrs by Cell-Titer Blue assay; assay type: functional; details: HCC1428, 96 h
COLO 205 = experiment: Cytotoxicity against human COLO205 cells after 96 hrs by Cell-Titer Blue assay; assay type: functional; details: COLO 205, 96 h
MDA-MB-468 = experiment: Cytotoxicity against human MDA-MB-468 cells after 96 hrs by Cell-Titer Blue assay; assay type: functional; details: MDA-MB-468, 96 h
[18] = Cytotoxicity against human SNU475 cells after 96 hrs by Cell-Titer Blue assay; assay type: functional; details: SNU-475, 96 h
[19] = Cytotoxicity against human SNU398 cells after 96 hrs by Cell-Titer Blue assay; assay type: functional; details: SNU-398, 96 h
[20] = Cytotoxicity against human SNU449 cells after 96 hrs by Cell-Titer Blue assay; assay type: functional; details: SNU-449, 96 h
[21] = Cytotoxicity against human BT20 cells after 96 hrs by Cell-Titer Blue assay; assay type: functional; details: BT-20, 96 h
A549 = experiment: Cytotoxicity against human A549 cells after 96 hrs by Cell-Titer Blue assay; assay type: functional; details: A549, 96 h
HeLa = experiment: Cytotoxicity against human HeLa cells after 96 hrs by Cell-Titer Blue assay; assay type: functional
[22] = Cytotoxicity against human U266 cells after 96 hrs by Cell-Titer Blue assay; assay type: functional; details: U-266, 96 h
NCI-H417 = experiment: Cytotoxicity against human NCI-N417 cells after 96 hrs by Cell-Titer Blue assay; assay type: functional; details: NCI-H417, 96 h
SK-OV-3 = experiment: Cytotoxicity against human SKOV3 cells after 96 hrs by Cell-Titer Blue assay; assay type: functional; details: SK-OV-3, 96 h
NCI-N87 = experiment: Cytotoxicity against human NCI-N87 cells after 96 hrs by Cell-Titer Blue assay; assay type: functional; details: NCI-N87, 96 h
[23] = Cytotoxicity against human Z138C cells after 96 hrs by Cell-Titer Blue assay; assay type: functional
[24] = Cytotoxicity against human SKBR3 cells after 96 hrs by Cell-Titer Blue assay; assay type: functional; details: SK-BR-3, 96 h
DU-145 = experiment: Cytotoxicity against human DU145 cells after 96 hrs by Cell-Titer Blue assay; assay type: functional, cell-based; details: DU-145, 96 h
K562 = experiment: Cytotoxicity against human K562 cells after 96 hrs by Cell-Titer Blue assay; assay type: functional, cell-based; details: K562, 96 h
[25] = molecular target: Cyclin-dependent kinase 4/cyclin D1 (Homo sapiens, UniProt P11802); experiment: Inhibition of CDK4/cyclinD1 (unknown origin); assay type: protein-complex assay
Cyclin-dependent kinase 4/cyclin D1, sequence (P11802 whole entry): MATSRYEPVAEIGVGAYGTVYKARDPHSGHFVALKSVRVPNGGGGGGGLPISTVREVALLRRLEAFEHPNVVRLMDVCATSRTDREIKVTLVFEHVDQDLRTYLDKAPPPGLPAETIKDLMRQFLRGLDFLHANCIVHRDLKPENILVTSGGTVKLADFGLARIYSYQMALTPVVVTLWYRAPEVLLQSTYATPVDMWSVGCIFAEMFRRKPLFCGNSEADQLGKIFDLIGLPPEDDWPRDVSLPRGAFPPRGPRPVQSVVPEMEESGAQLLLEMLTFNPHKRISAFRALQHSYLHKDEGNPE
Cyclin-dependent kinase 4/cyclin D1, sequence (P24385 whole entry, further chain): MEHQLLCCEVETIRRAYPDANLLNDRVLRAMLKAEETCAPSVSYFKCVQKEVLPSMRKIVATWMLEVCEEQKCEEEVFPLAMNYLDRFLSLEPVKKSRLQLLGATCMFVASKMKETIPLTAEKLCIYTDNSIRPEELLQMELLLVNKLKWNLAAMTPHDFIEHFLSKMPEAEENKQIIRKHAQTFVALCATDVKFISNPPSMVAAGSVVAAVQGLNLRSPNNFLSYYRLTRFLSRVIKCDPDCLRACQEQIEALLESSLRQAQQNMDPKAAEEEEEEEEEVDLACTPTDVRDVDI

Tyrosine-protein kinase Fyn, sequence (P06241 whole entry): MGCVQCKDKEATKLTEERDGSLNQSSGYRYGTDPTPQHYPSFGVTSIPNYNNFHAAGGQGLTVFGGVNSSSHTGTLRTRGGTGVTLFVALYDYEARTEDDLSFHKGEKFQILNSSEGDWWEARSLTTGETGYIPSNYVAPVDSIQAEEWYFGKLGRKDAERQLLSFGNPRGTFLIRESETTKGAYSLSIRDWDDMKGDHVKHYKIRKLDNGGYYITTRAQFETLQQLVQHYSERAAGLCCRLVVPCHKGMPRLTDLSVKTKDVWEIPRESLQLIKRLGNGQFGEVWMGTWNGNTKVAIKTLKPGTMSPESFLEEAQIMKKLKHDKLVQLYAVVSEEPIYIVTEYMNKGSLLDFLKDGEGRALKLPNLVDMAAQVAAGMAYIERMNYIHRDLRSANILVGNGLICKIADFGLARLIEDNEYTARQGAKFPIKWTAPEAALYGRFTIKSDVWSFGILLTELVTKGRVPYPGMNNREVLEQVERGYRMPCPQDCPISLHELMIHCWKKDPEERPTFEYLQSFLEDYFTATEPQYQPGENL
Platelet-derived growth factor receptor beta, sequence (P09619 whole entry): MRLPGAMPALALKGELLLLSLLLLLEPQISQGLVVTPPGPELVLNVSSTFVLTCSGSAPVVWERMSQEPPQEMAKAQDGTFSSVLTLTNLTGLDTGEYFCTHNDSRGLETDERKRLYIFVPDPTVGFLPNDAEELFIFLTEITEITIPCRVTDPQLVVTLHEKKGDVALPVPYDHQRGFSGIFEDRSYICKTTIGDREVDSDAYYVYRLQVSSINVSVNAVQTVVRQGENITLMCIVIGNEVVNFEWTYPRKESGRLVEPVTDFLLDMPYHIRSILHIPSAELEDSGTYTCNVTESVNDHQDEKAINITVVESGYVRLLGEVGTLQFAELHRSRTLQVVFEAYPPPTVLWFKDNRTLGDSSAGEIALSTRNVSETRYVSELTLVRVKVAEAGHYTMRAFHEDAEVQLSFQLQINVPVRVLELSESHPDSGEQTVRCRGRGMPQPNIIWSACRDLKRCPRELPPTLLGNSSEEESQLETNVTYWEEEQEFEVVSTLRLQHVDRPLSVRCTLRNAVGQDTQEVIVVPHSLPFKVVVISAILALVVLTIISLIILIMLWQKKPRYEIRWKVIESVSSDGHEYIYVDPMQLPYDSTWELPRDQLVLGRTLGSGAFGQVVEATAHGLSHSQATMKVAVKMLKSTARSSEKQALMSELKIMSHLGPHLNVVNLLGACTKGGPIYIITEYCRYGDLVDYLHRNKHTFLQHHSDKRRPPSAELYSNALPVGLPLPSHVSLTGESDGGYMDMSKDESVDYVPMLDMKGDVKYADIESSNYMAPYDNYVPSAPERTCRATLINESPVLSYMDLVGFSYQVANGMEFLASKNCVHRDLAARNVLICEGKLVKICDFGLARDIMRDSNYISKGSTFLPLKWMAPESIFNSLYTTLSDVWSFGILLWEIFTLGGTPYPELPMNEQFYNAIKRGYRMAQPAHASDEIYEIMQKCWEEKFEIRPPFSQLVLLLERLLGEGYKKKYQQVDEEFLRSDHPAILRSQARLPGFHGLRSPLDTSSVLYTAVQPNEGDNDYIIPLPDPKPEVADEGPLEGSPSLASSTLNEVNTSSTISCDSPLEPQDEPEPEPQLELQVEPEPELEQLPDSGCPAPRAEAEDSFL
Tyrosine-protein kinase ABL1, sequence (P00519 whole entry): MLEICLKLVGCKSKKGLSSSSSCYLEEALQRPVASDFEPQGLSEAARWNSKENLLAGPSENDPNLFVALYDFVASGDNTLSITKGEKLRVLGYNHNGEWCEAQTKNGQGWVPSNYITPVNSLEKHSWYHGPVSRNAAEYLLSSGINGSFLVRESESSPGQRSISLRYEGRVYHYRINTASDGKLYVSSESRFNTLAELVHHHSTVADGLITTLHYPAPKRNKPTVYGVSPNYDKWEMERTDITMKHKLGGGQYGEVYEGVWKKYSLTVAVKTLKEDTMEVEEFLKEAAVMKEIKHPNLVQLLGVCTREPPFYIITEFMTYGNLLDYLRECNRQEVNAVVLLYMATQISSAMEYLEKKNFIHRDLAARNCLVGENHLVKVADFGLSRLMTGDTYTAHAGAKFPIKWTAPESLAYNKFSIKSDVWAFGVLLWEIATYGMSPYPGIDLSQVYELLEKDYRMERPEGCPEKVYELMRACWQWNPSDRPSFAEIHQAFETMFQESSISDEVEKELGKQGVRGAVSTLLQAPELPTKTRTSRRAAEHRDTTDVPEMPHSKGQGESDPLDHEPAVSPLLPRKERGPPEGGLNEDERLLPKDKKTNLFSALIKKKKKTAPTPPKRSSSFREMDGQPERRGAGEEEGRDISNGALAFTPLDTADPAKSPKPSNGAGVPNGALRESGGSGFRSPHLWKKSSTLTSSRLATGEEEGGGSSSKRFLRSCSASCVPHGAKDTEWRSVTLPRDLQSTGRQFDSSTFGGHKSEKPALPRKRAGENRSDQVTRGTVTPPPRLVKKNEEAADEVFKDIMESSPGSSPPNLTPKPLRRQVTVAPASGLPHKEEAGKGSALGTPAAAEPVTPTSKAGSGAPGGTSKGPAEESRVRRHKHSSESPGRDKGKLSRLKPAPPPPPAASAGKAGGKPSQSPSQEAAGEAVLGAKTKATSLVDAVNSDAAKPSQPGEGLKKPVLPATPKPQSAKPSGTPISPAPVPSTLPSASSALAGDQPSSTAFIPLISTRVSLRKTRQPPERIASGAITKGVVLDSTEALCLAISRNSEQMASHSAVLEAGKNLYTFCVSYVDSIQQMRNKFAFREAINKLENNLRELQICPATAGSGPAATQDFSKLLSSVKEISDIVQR
Receptor-type tyrosine-protein kinase FLT3, sequence (P36888 whole entry): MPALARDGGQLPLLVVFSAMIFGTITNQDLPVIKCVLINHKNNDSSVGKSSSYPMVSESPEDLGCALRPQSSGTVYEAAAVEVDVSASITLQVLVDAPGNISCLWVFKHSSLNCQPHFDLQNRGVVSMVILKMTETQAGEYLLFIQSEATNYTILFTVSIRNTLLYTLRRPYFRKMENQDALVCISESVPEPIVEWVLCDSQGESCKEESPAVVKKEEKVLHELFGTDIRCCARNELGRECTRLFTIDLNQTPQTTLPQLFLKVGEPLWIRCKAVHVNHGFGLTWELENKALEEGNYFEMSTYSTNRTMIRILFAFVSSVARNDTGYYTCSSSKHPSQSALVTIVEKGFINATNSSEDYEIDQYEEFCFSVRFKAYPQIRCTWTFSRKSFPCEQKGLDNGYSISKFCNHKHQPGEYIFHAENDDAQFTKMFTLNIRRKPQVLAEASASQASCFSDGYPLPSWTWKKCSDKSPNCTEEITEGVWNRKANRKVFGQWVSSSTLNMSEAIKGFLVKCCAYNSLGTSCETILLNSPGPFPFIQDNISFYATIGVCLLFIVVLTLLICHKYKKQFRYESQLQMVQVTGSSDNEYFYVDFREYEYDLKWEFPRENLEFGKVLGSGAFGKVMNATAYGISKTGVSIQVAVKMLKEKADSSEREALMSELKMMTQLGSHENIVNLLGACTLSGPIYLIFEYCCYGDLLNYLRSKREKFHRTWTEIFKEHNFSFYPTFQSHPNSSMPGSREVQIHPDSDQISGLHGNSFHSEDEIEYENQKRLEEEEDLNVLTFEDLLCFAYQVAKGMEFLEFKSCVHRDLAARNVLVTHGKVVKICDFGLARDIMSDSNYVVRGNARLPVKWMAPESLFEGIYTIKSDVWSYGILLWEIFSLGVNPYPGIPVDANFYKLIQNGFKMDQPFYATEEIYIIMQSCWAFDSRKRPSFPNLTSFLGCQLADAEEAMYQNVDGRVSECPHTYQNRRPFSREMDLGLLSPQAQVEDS

CN1CCN(c2ccc(Nc3ncc4cc(C#N)c(=O)n(C5CCCC5)c4n3)cc2)CC1 [NARAZACICLIB]
Activity (Mus musculus [1]): Non-toxic | survival at 240 h [2]: 100% | Activity (Mus musculus [3]): Non-toxic | inhibition (MDA-MB-231 [4]): Active | Activity (MDA-MB-231 [5]): Active | Activity (MDA-MB-231 [6]): Dose-dependent effect | Activity (MCF7 [7]): Active | Activity (MCF7 [8]): Dose-dependent effect | Activity (MDA-MB-231 [9]): Active | inhibition [10]: Active | inhibition [11]: Active | IC50 [12]: 53.3 nM | IC50 [13]: 26 nM | IC50 [14]: 12.2 nM | IC50 [15]: 11.1 nM | GI50 at 96 h [16]: 5000 nM | GI50 (HCT-15): 300 nM | GI50 2008: 1500 nM | GI50 (MDA-MB-157): 1000 nM | GI50 [17]: 300 nM | GI50 (COLO 205): 100 nM | GI50 (MDA-MB-468): 2000 nM | GI50 [18]: 300 nM | GI50 [19]: 200 nM | GI50 [20]: 750 nM | GI50 [21]: 100 nM | GI50 (A549): 200 nM | GI50 (HeLa): 750 nM | GI50 [22]: 200 nM | GI50 (NCI-H417): 250 nM | GI50 (SK-OV-3): 750 nM | GI50 (NCI-N87): 900 nM | GI50 [23]: 25 nM | GI50 [24]: 150 nM | GI50 (DU-145): 50 nM | GI50 (K562): 100 nM | IC50 (K562): 50 nM | IC50 [25]: 3.8 nM
